Experimental data taken from ChEMBL document CHEMBL1140861, “Short antisense oligonucleotides with novel 2'-4' conformationaly restricted nucleoside analogues show improved potency without increased toxicity in animals” (J Med Chem, 2009).
Active and inactive are the calls of the source. The rule behind the calls is not given here.

Legend:
[1] = tested on: Mus musculus; assay: Hepatotoxicity in BALB/c mouse assessed as increase in liver ALT level at 4.7 mg/kg, ip administered twice a week for 3 weeks measured after 72 hrs of last dose; assay type: toxicity, organism-based; design: dose 4.7 mg/kg, route intraperitoneal; conditions: in vivo
Outline: (§1)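 Male Balb/c mice, 6 weeks old, dosed ip twice weekly for 3 weeks at 0.5, 1.5, 4.7 and 15 mg/kg (two ASOs) or 0.7, 2.3, 7.2 and 23 mg/kg (MOE control); sacrificed 72 h after last dose; ALT, liver PTEN mRNA, liver and spleen weights and body weight gain assessed; ED50 derived; errors as sd.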

[2] = tested on: Mus musculus; assay: Toxicity in BALB/c mouse assessed as increase in liver weight at 1.5 mg/kg, ip administered twice a week for 3 weeks measured after 72 hrs of last dose; assay type: organism-based; design: dose 1.5 mg/kg, route intraperitoneal; conditions: in vivo; outline: as §1
[3] = tested on: Mus musculus; assay: Hepatotoxicity in BALB/c mouse assessed as increase in liver ALT level at 1.5 mg/kg, ip administered twice a week for 3 weeks measured after 72 hrs of last dose; assay type: toxicity, organism-based; design: dose 1.5 mg/kg, route intraperitoneal; conditions: in vivo; outline: as §1
[4] = tested on: bEND; assay: Reduction in mouse PTEN mRNA level expressed in mouse bEND cells; assay type: functional, cell-based
Outline: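 bEND mouse brain endothelial cells transfected with ASO using lipofectin; PTEN mRNA reduction measured over a dose range; IC50 taken from dose-response curves.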

[5] = tested on: Mus musculus; assay: Reduction of PTEN mRNA level in BALB/c mouse liver at 66 mg/kg, ip after 72 hrs; assay type: functional, organism-based; design: dose 66 mg/kg
Outline: (§2)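 Balb/c mice, 6 weeks old, n = 4 per dose group, single ip doses of 32, 66 or 100 mg/kg; killed 72 h after administration; serum ALT and liver PTEN mRNA quantified after sacrifice; errors as sd.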

[6] = tested on: Mus musculus; assay: Hepatotoxicity in BALB/c mouse assessed as increase in liver ALT level at 0.5 mg/kg, ip administered twice a week for 3 weeks measured after 72 hrs of last dose; assay type: toxicity, organism-based; design: dose 0.5 mg/kg, route intraperitoneal; conditions: in vivo; outline: as §1
[7] = tested on: Mus musculus; assay: Reduction of PTEN mRNA expression in ip dosed BALB/c mouse administered twice a week for 3 weeks assessed as antisense oligonucleotide level in liver measured after 72 hrs of last dose; assay type: functional, organism-based
[8] = tested on: Mus musculus; assay: Toxicity in BALB/c mouse assessed as increase in liver weight at 0.5 mg/kg, ip administered twice a week for 3 weeks measured after 72 hrs of last dose; assay type: organism-based; design: dose 0.5 mg/kg, route intraperitoneal; conditions: in vivo; outline: as §1
[9] = tested on: Mus musculus; assay: Toxicity in BALB/c mouse assessed as reduction in body weight at 1.5 mg/kg, ip administered twice a week for 3 weeks measured after 72 hrs of last dose; assay type: organism-based; design: dose 1.5 mg/kg, route intraperitoneal; conditions: in vivo; outline: as §1
[10] = tested on: Mus musculus; assay: Toxicity in BALB/c mouse assessed as increase in liver weight at 15 mg/kg, ip administered twice a week for 3 weeks measured after 72 hrs of last dose; assay type: organism-based; design: dose 15 mg/kg, route intraperitoneal; conditions: in vivo; outline: as §1
[11] = tested on: Mus musculus; assay: Toxicity in BALB/c mouse assessed as increase in spleen weight at 4.7 mg/kg, ip administered twice a week for 3 weeks measured after 72 hrs of last dose; assay type: organism-based; design: dose 4.7 mg/kg, route intraperitoneal; conditions: in vivo; outline: as §1
[12] = tested on: Mus musculus; assay: Toxicity in BALB/c mouse assessed as increase in spleen weight at 1.5 mg/kg, ip administered twice a week for 3 weeks measured after 72 hrs of last dose; assay type: organism-based; design: dose 1.5 mg/kg, route intraperitoneal; conditions: in vivo; outline: as §1
[13] = tested on: Mus musculus; assay: Toxicity in BALB/c mouse assessed as increase in spleen weight at 15 mg/kg, ip administered twice a week for 3 weeks measured after 72 hrs of last dose; assay type: organism-based; design: dose 15 mg/kg, route intraperitoneal; conditions: in vivo; outline: as §1
[14] = tested on: Mus musculus; assay: Toxicity in BALB/c mouse assessed as reduction in body weight at 0.5 mg/kg, ip administered twice a week for 3 weeks measured after 72 hrs of last dose; assay type: organism-based; design: dose 0.5 mg/kg, route intraperitoneal; conditions: in vivo; outline: as §1
[15] = tested on: Mus musculus; assay: Reduction of PTEN mRNA level in BALB/c mouse liver at 32 mg/kg, ip after 72 hrs; assay type: functional, organism-based; design: dose 32 mg/kg; outline: as §2
[16] = tested on: Mus musculus; assay: Reduction of PTEN level in ip dosed BALB/c mouse liver at 37 mg/kg by Western blot analysis; assay type: functional, organism-based; design: dose 37 mg/kg
[17] = tested on: Mus musculus; assay: Toxicity in BALB/c mouse assessed as increase in spleen weight at 0.5 mg/kg, ip administered twice a week for 3 weeks measured after 72 hrs of last dose; assay type: organism-based; design: dose 0.5 mg/kg, route intraperitoneal; conditions: in vivo; outline: as §1
[18] = species on record: Mus musculus; assay: Binding affinity to mouse PTEN mRNA assessed as melting temperature
Outline: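 Tm of ASO–RNA duplex, i.e. melting temperature of the ASO hybridised to its complementary RNA.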

[19] = tested on: Mus musculus; assay: Reduction of PTEN mRNA level in ip dosed BALB/c mouse liver administered twice a week for 3 weeks measured after 72 hrs of last dose; assay type: functional; outline: as §1
[20] = tested on: Mus musculus; assay: Toxicity in BALB/c mouse assessed as increase in liver weight at 4.7 mg/kg, ip administered twice a week for 3 weeks measured after 72 hrs of last dose; assay type: organism-based; design: dose 4.7 mg/kg, route intraperitoneal; conditions: in vivo; outline: as §1
[21] = tested on: Mus musculus; assay: Toxicity in BALB/c mouse assessed as reduction in body weight at 4.7 mg/kg, ip administered twice a week for 3 weeks measured after 72 hrs of last dose; assay type: organism-based; design: dose 4.7 mg/kg, route intraperitoneal; conditions: in vivo; outline: as §1
[22] = tested on: Mus musculus; assay: Reduction of PTEN mRNA level in ip dosed BALB/c mouse liver after 72 hrs; assay type: functional
[23] = tested on: Mus musculus; assay: Hepatotoxicity in BALB/c mouse assessed as increase in liver ALT level at 15 mg/kg, ip administered twice a week for 3 weeks measured after 72 hrs of last dose; assay type: toxicity, organism-based; design: dose 15 mg/kg, route intraperitoneal; conditions: in vivo; outline: as §1
[24] = tested on: Mus musculus; assay: Metabolic stability in BALB/c mouse liver assessed as antisense oligonucleotide level at 18 mg/kg; assay type: ADME, organism-based; design: dose 18 mg/kg; conditions: in vivo
[25] = tested on: Mus musculus; assay: Hepatotoxicity in BALB/c mouse assessed as increase in liver ALT level at 100 mg/kg, ip after 72 hrs; assay type: toxicity, organism-based; design: dose 100 mg/kg, route intraperitoneal; conditions: in vivo; outline: as §2
[26] = tested on: Mus musculus; assay: Reduction of PTEN mRNA level in BALB/c mouse liver at 100 mg/kg, ip after 72 hrs; assay type: functional; outline: as §2
[27] = tested on: Mus musculus; assay: Toxicity in BALB/c mouse assessed as reduction in body weight at 15 mg/kg, ip administered twice a week for 3 weeks measured after 72 hrs of last dose; assay type: organism-based; design: dose 15 mg/kg, route intraperitoneal; conditions: in vivo; outline: as §1

For `Cc1cn([C@@H]2O[C@@]3(COP(O)(=S)O[C@H]4[C@H]5O[C@@H](C)[C@]4(COP(O)(=S)O[C@H]4C[C@H](n6cc(C)c(=O)[nH]c6=O)O[C@@H]4COP(O)(=S)O[C@H]4[C@@H](O)[C@H](n6cnc7c6N=CNC7N)O[C@@H]4COP(O)(=S)O[C@H]4[C@@H](O)[C@H](n6cnc7c(=O)[nH]c(N)nc76)O[C@@H]4COP(O)(=S)O[C@H]4[C@@H](O)[C@H](n6ccc(N)nc6=O)O[C@@H]4COP(O)(=S)O[C@H]4[C@@H](O)[C@H](n6cnc7c(N)ncnc76)O[C@@H]4COP(O)(=S)O[C@H]4[C@@H](O)[C@H](n6ccc(N)nc6=O)O[C@@H]4COP(O)(=S)O[C@H]4[C@@H](O)[C@H](n6cc(C)c(=O)[nH]c6=O)O[C@@H]4COP(O)(=S)O[C@H]4[C@@H](O)[C@H](n6cnc7c(=O)[nH]c(N)nc76)O[C@@H]4COP(O)(=S)O[C@H]4[C@@H](O)[C@H](n6cnc7c(=O)[nH]c(N)nc76)O[C@@H]4COP(O)(=S)O[C@H]4[C@@H](O)[C@H](n6ccc(N)nc6=O)O[C@@H]4COP(O)(=S)O[C@H]4[C@H]6O[C@@H](C)[C@]4(COP(O)(=S)O[C@H]4[C@H]7O[C@@H](C)[C@]4(COP(=O)(O)O)O[C@H]7n4ccc(=O)[nH]c4=O)O[C@H]6n4cc(C)c(N)nc4=O)O[C@H]5n4ccc(=O)[nH]c4=O)[C@H](C)O[C@@H]2[C@@H]3O)c(=O)nc1N` (stereo partly drawn), the Activity [1] was “Toxic”, the Activity [2] was “Non-toxic” and the Activity [3] was “Toxic”. The IC50 [4] was 5.8 nM, the Activity [5] was “Active” and the Activity [6] was “Toxic”. For the same molecule, the EC50 [7] was 6.3 µg/g, the Activity [8] was “Non-toxic” and the Activity [9] was “Toxic”. The Activity [10] was “Non-toxic”, the Activity [11] was “Non-toxic” and the Activity [12] was “Non-toxic”. The Activity [13] was “Non-toxic”, the Activity [14] was “Toxic” and the Activity [15] was “Active”. The Activity [16] was “Active”, the Activity [17] was “Non-toxic” and the Tm [18] was 59.1 °C. The ED50 [19] was 2.4 mg/kg, the Activity [20] was “Non-toxic” and the Activity [21] was “Toxic”. For the same molecule, the ED50 [22] was 9 mg/kg, the Activity [23] was “Toxic” and the Stability [24] was 25 µg/g. For the same molecule, the Activity [25] was “Non-toxic”, the Activity [26] was “Active” and the Activity ([26]; route intraperitoneal) was greater than 90%. For the same molecule, the Activity [27] was “Toxic”.
